# How the values were obtained:
# [1] = molecular target: T1, Serine/threonine-protein kinase B-raf (Homo sapiens, UniProt P15056, V600E); assay: Inhibition of BRAF V600E mutant ERK phosphorylation in human WM266.4 cells; assay type: cell-based
# Outline: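 WM266.4 melanoma cells, which carry mutant V600E BRAF, exposed to inhibitor for 6 h. ERK phosphorylation (pERK) measured and IC50 derived. Run in triplicate, with a few compounds measured once.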
# [2] = Growth inhibition of human WM266.4 cells expressing BRAF V600E mutant after 5 days by SRB assay; assay type: functional; conditions: WM 266-4, 120 h
# [3] = molecular target: T1, Serine/threonine-protein kinase B-raf; assay: Inhibition of human BRAF V600E mutant expressed in baculovirus system
# Outline: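 Isolated purified V600E BRAF kinase with a 45 min incubation. Enzyme inhibition measured and IC50 derived. Run in triplicate, with one compound measured once.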
# [4] = Tmax in BALB/cAnNCrl mouse at 10 mg/kg, po; assay type: ADME, organism-based; set-up: dose 10 mg/kg, route oral; conditions: in vivo
# Outline: (§1)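 Female BALB/cAnNCrl mice, at least 6 weeks old, dosed once by oral gavage at 10 mL/kg in DMSO/water 1:19 v/v. Blood was taken at six or eight time points from 15 min to 18 or 24 h, three mice per time point, by terminal cardiac puncture under halothane or isoflurane into heparinized syringes. Plasma was snap frozen and stored at -70 °C.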
# [5] = Oral bioavailability in BALB/cAnNCrl mouse at 10 mg/kg; assay type: ADME, organism-based; conditions: in vivo
# Outline: (§2)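 Female BALB/cAnNCrl mice, at least 6 weeks old. The oral arm was gavage at 10 mL/kg in DMSO/water 1:19. The iv arm was 2 mg/kg (~4 μmol/kg) at 10 mL/kg in DMSO/Tween-20/water 10:1:89, sampled at seven or eight points from 5 min to 18 or 24 h. Three mice per time point, terminal cardiac blood, plasma.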
# [6] = Half life in BALB/cAnNCrl mouse at 10 mg/kg, po; assay type: ADME, organism-based; set-up: dose 10 mg/kg, route oral; conditions: in vivo; outline: as §1
# [7] = Cmax in BALB/cAnNCrl mouse at 10 mg/kg, po; assay type: ADME, organism-based; set-up: dose 10 mg/kg, route oral; conditions: in vivo; outline: as §1
# [8] = Growth inhibition of human WM266.4 cells expressing BRAF V600E mutant after 96 hrs by SRB assay
# [9] = Growth inhibition of wild type human WM1361 cells after 5 days by SRB assay; conditions: WM1361, 120 h
# [10] = Selectivity ratio of GI50 for human WM266.4 cells expressing BRAF V600E mutant to GI50 for human WM1361 cells
# [11] = Cmax in BALB/cAnNCrl mouse at 20 mg/kg, po; assay type: ADME, organism-based; set-up: dose 20 mg/kg, route oral; conditions: in vivo; outline: as §1
# Liver microsomes = assay: Metabolic stability in human liver microsomes; assay type: ADME, Microsome
# Outline: (§3)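 Phase I microsomal incubation of compound at 10 μM for 30 min, stopped with 3 volumes of methanol containing 500 nM roscovitine as internal standard. Parent and metabolites were measured by LC-MS, positive-ion electrospray, on a polar reversed-phase column.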
# [12] = Half life in BALB/cAnNCrl mouse at 20 mg/kg, po; assay type: ADME, organism-based; set-up: dose 20 mg/kg, route oral; conditions: in vivo; outline: as §1
# [13] = Oral bioavailability in BALB/cAnNCrl mouse at 20 mg/kg; assay type: ADME, organism-based; conditions: in vivo; outline: as §2
# [14] = Tmax in BALB/cAnNCrl mouse at 20 mg/kg, po; assay type: ADME, organism-based; set-up: dose 20 mg/kg, route oral; conditions: in vivo; outline: as §1
# [15] = Metabolic stability in mouse liver microsomes; assay type: ADME, Microsome; outline: as §3
# [16] = Ratio of plasma concentration in Crl:CD1-Foxn1nu mouse to GI50 for human WM266.4 cells xenografted in Crl:CD1-Foxn1nu mouse; assay type: ADME; conditions: in vivo
# T1 sequence (P15056 2-766 V600E limits assumed): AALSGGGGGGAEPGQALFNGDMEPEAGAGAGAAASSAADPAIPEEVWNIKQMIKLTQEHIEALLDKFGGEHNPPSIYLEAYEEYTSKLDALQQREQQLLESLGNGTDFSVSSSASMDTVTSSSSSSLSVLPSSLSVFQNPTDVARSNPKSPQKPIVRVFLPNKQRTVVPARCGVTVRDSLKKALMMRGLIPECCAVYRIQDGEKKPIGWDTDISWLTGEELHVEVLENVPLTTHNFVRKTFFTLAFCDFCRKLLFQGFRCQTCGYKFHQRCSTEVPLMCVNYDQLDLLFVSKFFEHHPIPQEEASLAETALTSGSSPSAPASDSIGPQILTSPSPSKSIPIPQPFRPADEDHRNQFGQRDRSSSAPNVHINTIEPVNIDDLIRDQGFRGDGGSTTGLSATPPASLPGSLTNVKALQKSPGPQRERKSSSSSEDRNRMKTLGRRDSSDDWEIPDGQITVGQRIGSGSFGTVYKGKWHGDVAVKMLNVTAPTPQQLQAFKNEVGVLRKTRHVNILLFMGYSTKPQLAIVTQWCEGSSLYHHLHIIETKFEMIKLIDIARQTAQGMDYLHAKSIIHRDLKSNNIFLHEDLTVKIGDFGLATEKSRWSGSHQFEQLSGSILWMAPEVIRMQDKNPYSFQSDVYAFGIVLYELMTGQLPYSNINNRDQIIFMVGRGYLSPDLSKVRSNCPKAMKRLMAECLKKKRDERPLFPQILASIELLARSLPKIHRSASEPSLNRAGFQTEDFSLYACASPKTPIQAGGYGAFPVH
Compound,IC50 [1] [µM],GI50 [2] [µM],IC50 [3] [µM],Tmax [4] [h],bioavailability [5] [%],half-life [6] [h],Cmax [7] [µM],further results
CC(C)(C)c1cc(NC(=O)Nc2ccc(Oc3ccnc4[nH]c(=O)[nH]c34)cc2)n(-c2ccc(F)cc2)n1,0.411,0.54,0.124,,,,,
Cc1ccc(-n2nc(C(C)(C)C)cc2NC(=O)Nc2ccc(Oc3ccnc4[nH]c(=O)n(C)c34)cc2)cc1,0.09,0.066,0.202,1,34,3.4,39.6,
CCCn1nc(C(C)(C)C)cc1NC(=O)Nc1ccc(Oc2ccnc3[nH]c(=O)[nH]c23)cc1,10.8,9.5,0.083,,,,,
CC(C)(C)c1cc(NC(=O)Nc2ccc(Oc3ccnc4[nH]c(=O)[nH]c34)cc2)n(C(C)(C)C)n1,33,26,1.19,,,,,
CC(C)(C)c1cc(NC(=O)Nc2ccc(Oc3ccnc4[nH]c(=O)[nH]c34)cc2)n(-c2ccccn2)n1,6.4,3.4,0.21,,,,,
CC(C)(C)c1cc(NC(=O)Nc2ccc(Oc3ccnc4[nH]c(=O)[nH]c34)cc2)n(-c2ccc(F)cc2F)n1,1.19,1.23,0.104,,,,,
Cn1nc(C(C)(C)C)cc1NC(=O)Nc1ccc(Oc2ccnc3[nH]c(=O)[nH]c23)cc1,28,12.9,0.033,,,,,
Cc1ccc(-n2nc(C(C)(C)C)cc2NC(=O)Nc2ccc(Oc3ccnc4c3[nH]c(=O)n4C)cc2)cc1 [listing 1 of 2 here],0.036,,3,,,,,GI50 [8]: 0.052 µM
CC(C)(C)c1cc(NC(=O)Nc2ccc(Oc3ccnc4[nH]c(=O)[nH]c34)cc2F)n(-c2ccccc2)n1,0.135,0.039,0.075,0.25,24,2.8,15,GI50 [9]: 0.66 µM; fold change (FC) [10]: 17
CC(C)(C)c1cc(NC(=O)Nc2ccc(Oc3ccnc4[nH]c(=O)[nH]c34)cc2)n(Cc2ccccc2)n1,13.4,10.1,0.147,,,,,
Cn1c(=O)[nH]c2nccc(Oc3ccc(NC(=O)Nc4cc(C(C)(C)C)nn4-c4ccccc4)c4ccccc34)c21,0.019,0.024,0.251,,,,,GI50 [9]: 1.2 µM; Cmax [11]: 35.5 µM; Stability (Liver microsomes): < 30%; half-life [12]: 1.91 h; bioavailability [13]: 33%; Tmax [14]: 1.5 h; fold change (FC) [10]: 49; Stability [15]: < 30%
Cn1c(=O)[nH]c2nccc(Oc3ccc(NC(=O)Nc4cc(C(C)(C)C)nn4-c4cccnc4)c4ccccc34)c21,0.1,0.069,0.79,0.5,5,0.8,4.21,
Cc1ccc(-n2nc(C(C)(C)C)cc2NC(=O)Nc2ccc(Oc3ccnc4[nH]c(=O)n(C)c34)c3ccccc23)cc1,0.026,0.016,2.28,1,43,8.4,43.3,Stability (Liver microsomes): < 30%; Stability [15]: < 30%
Cc1ccc(-n2nc(C(C)(C)C)cc2NC(=O)Nc2ccc(Oc3ccnc4c3[nH]c(=O)n4C)cc2)cc1 [listing 2 of 2 here],0.054,0.027,1.19,1,30,3.4,22.7,
Cc1ccc(-n2nc(C(C)(C)C)cc2NC(=O)Nc2ccc(Oc3ccnc4[nH]c(=O)[nH]c34)cc2F)cc1,0.04,0.046,0.11,1.5,7,5.3,7.42,GI50 [9]: 0.79 µM; fold change (FC) [10]: 17
Cc1ccc(-n2nc(C(C)(C)C)cc2NC(=O)Nc2ccc(Oc3ccnc4c3[nH]c(=O)n4C)cc2F)cn1,0.062,0.24,0.53,0.25,17,12.6,18,
Cn1c(=O)n(C)c2c(Oc3ccc(NC(=O)Nc4cc(C(C)(C)C)nn4-c4ccccc4)c(F)c3)ccnc21,0.122,0.033,1.09,0.5,59,2.1,4.44,
CC(C)(C)c1cc(NC(=O)Nc2ccc(Oc3ccnc4[nH]c(=O)[nH]c34)cc2)n(-c2ccc(Cl)cc2)n1,0.35,0.53,0.14,,,,,
Cc1cc(NC(=O)Nc2ccc(Oc3ccnc4[nH]c(=O)[nH]c34)cc2)n(-c2ccc(Cl)cc2)n1,70,21,0.29,,,,,
CC(C)(C)c1cc(NC(=O)Nc2ccc(Oc3ccnc4[nH]c(=O)[nH]c34)cc2)n(-c2ccccc2)n1,0.62,0.39,0.094,,,,,GI50 [9]: 3.2 µM; fold change (FC) [10]: 8
CC(C)c1cc(NC(=O)Nc2ccc(Oc3ccnc4[nH]c(=O)[nH]c34)cc2)n(-c2ccccc2)n1,1.97,1.17,0.042,,,,,
Cc1ccc(-n2nc(C(C)(C)C)cc2NC(=O)Nc2ccc(Oc3ccnc4c3n(C)c(=O)n4C)cc2F)cc1,0.052,0.32,1.13,0.5,31,9.4,8.12,
Cc1ccc(-n2nc(C(C)(C)C)cc2NC(=O)Nc2ccc(Oc3ccnc4[nH]c(=O)[nH]c34)cc2)cc1,0.42,0.3,0.142,,,,,Cmax [11]: 3.67 µM; half-life [12]: 4 h; Ratio [16]: 12; bioavailability [13]: 6.5%; Tmax [14]: 0.5 h
CNC(=O)c1cc(Oc2ccc(NC(=O)Nc3ccc(Cl)c(C(F)(F)F)c3)cc2)ccn1 [SORAFENIB],,,,,,,,GI50 [9]: 4.5 µM; fold change (FC) [10]: 1

# Source: ChEMBL document CHEMBL1156296, “Development of novel, highly potent inhibitors of V-RAF murine sarcoma viral oncogene homologue B1 (BRAF): increasing cellular potency through optimization of a distal heteroaromatic group” (J Med Chem, 2010)
